Assay [1] relates to BXPC-3. Nature of the assay: Effect of survival of human BxPC3 cells at 3.75 uM by MTT assay. The class given is functional, cell-based. In short, it runs like this: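 BxPC-3 pancreatic cancer cells given the supplement alone; growth read by MTT assay against a DMSO control; n = 3.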
On the technique in general: Formazan colour is commonly taken as a measure of viable cells.

Assay [2] deals with BXPC-3. Put plainly: Effect of FASN expression of human BxPC3 cells at 3.75 uM by Western blot analysis. It counts as functional, cell-based. In a few lines: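 BxPC-3 pancreatic cancer cells given the supplement; FASN protein read by Western blot, with actin as the loading control.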
(In general: Immunoblotting shows a protein as a band on a membrane.)

Assay [3] has as its system PANC-1. Put plainly: Inhibition of survival of human PANC1 cells after 10 to 14 days by crystal violet staining-based colony formation assay. It counts as functional, cell-based. In a few lines:
(§1)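 Cells seeded at 100/well (PANC-1, including stable vector- or wild-type FASN-transfected lines) or 200/well (BxPC-3) and grown 24 h. Then cultured continuously with PPIs or DMSO vehicle for 10–14 days, stained with crystal violet and colonies counted manually. Three independent experiments.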

The test system of assay [4] is BXPC-3. Nature of the assay: Induction of apoptosis in human BxPC3 cells in presence of 3.75 uM palmitate. The class given is functional, cell-based.
Assay [5] relates to PANC-1. Nature of the assay: Inhibition of survival of vector-transfected human PANC1 cells after 10 to 14 days by crystal violet staining-based colony formation assay. It counts as functional, cell-based. In a few lines: as §1
Assay [6] relates to PANC-1. Put plainly: Effect on FASN expression in human PANC1 cells at 12.5 to 200 uM after 30 mins by Western blot analysis. The class given is functional, cell-based.
For assay [7], the system named is BXPC-3. Nature of the assay: Induction of apoptosis in human BxPC3 cells assessed as PARP1 cleavage after 24 hrs by Western blot analysis. It counts as functional, cell-based. In short, it runs like this:
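Harvested and analysed by Western blot with an antibody specific to cleaved PARP-1; actin as loading control.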

Assay [8] deals with BXPC-3. Put plainly: Effect on pH homeostasis in human BxPC3 cells assessed as change in intracellular pH at 12.5 to 100 uM after 72 hrs by pHrodo red dye-based fluorescence assay. It counts as functional, cell-based. In a few lines:
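Loaded with pHrodo red intracellular pH dye and fluorescence read in-well. Fluorescence converted to pH using a calibration kit standard curve (fluorescence vs pH). Three independent experiments.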

Assay [9] has as its target T1, Fatty acid synthase (Homo sapiens, UniProt P49327).
The subject of assay [10] is BXPC-3. Put plainly: Cytotoxicity against human BxPC3 cells by MTT assay in presence of 3.75 uM palmitate. It counts as functional, cell-based.
The target of assay [11] is T1, Fatty acid synthase. Nature of the assay: Inhibition of purified recombinant FASN TE activity (unknown origin) using 4-MUH as substrate preincubated for 30 mins before substrate addition measured after 1 hr by fluorescence assay.
The target of assay [12] is T1, Fatty acid synthase. This is another data set of the same source.
The test system of assay [13] is PANC-1. Put plainly: Inhibition of survival of wild-type FASN overexpressing human PANC1 cells after 10 to 14 days by crystal violet staining-based colony formation assay. It counts as functional, cell-based. In a few lines:
as §1

In assay [14] the test system is PANC-1. Put plainly: Induction of apoptosis in human PANC1 cells assessed as cytoplasmic histone-associated DNA fragments after 72 hrs by ELISA method. The class given is functional, cell-based. In general terms: In an ELISA, binding on a coated surface is turned into a signal by an enzyme label.
In assay [15] the test system is BXPC-3. Nature of the assay: Effect on pH homeostasis in human BxPC3 cells assessed as change in extracellular pH at 100 uM after 72 hrs by pH metry. It counts as functional, cell-based. In a few lines:
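Culture medium was collected, cleared of cell debris by centrifugation, and measured with a pH meter.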

Molecules are shown by their SMILES. The source made the active and inactive calls. The calls are words filed in the database; no cut-off is given here.

T1 sequence (P49327 whole entry): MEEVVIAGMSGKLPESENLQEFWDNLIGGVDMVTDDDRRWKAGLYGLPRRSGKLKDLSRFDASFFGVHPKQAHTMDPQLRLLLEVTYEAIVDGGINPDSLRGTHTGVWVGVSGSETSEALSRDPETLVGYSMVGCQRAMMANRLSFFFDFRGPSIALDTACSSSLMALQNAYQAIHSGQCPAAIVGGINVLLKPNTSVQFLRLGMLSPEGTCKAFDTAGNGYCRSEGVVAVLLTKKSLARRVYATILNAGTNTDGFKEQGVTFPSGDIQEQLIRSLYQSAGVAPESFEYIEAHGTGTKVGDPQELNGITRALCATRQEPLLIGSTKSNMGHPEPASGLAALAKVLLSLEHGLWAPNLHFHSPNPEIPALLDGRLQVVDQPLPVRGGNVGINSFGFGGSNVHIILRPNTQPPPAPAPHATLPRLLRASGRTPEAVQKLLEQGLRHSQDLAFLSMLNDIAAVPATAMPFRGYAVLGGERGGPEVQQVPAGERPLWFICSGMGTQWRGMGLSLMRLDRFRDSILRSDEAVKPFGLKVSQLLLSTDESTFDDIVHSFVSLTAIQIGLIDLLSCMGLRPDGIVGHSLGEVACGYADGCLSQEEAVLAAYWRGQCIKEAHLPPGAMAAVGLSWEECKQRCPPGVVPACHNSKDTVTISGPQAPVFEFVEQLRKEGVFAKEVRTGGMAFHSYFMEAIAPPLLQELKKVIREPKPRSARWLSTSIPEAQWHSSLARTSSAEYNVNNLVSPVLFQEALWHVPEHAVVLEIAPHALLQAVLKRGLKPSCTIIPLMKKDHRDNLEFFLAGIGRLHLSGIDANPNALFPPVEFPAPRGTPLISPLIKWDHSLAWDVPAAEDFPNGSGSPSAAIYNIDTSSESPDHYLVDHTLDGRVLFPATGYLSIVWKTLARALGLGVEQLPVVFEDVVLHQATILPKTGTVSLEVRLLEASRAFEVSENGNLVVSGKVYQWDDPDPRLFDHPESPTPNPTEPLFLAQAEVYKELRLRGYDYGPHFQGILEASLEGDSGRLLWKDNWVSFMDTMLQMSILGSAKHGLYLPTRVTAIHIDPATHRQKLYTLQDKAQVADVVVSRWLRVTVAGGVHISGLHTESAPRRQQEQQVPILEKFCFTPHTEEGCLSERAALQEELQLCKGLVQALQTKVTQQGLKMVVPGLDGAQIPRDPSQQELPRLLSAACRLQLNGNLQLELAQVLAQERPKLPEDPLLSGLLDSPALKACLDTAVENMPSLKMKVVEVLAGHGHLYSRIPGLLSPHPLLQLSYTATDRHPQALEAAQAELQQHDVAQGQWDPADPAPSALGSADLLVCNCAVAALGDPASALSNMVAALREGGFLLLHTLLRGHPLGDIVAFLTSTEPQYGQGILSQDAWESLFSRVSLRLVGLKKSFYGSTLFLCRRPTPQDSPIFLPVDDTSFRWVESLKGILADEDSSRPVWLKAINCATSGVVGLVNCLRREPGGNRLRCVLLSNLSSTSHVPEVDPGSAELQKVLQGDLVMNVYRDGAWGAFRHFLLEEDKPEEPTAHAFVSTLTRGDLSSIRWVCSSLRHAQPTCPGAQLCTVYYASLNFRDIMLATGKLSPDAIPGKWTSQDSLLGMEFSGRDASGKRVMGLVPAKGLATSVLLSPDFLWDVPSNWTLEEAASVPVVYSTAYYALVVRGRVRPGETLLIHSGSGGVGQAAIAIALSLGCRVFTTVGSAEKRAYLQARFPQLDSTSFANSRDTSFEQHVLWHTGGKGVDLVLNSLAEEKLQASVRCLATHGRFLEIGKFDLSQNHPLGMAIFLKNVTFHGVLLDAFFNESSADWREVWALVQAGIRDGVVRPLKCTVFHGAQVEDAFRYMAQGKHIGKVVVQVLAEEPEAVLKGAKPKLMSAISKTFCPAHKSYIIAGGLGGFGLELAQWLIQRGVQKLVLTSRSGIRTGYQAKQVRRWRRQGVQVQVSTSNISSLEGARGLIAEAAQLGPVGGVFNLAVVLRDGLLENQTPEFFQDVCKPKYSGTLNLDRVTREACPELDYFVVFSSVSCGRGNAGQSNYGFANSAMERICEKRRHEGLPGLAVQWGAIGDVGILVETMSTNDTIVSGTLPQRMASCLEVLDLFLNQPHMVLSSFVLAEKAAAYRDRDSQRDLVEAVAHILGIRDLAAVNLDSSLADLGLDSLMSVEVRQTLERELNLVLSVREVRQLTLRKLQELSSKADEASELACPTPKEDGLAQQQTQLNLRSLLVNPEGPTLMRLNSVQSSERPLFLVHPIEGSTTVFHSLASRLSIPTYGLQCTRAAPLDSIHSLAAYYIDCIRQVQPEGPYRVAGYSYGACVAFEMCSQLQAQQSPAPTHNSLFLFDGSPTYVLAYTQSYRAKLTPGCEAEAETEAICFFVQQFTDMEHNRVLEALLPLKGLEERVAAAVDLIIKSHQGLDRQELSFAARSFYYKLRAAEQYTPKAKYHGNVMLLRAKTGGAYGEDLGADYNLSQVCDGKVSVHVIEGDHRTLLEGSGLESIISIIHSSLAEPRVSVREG

For `CCCCCCCCCCCCCCCC(=O)O`, the outcome in the assay on BXPC-3 [1] and in the assay with BXPC-3 [2] was inactive.
For orientation: IC50 means the midpoint of a concentration-inhibition curve. The Ki is a measure of affinity in units of concentration, obtained from inhibition or displacement. As to `Cc1c(OCC(F)(F)F)ccnc1C[S+]([O-])c1nc2ccccc2[nH]1` (stereo unspecified) [LANSOPRAZOLE], the inhibition entry with PANC-1 [3] is “Dose-dependent effect”. Moreover, the outcome in the assay on BXPC-3 [4], in the assay with PANC-1 [6], in the assay with BXPC-3 [8], in the assay on BXPC-3 [10] and with BXPC-3 [15] was inactive. For the same molecule, the inhibition result with PANC-1 [5] was “inactive”. The Activity entry with BXPC-3 [7] and in the assay on PANC-1 [14] was “Dose-dependent effect” in each case. The concentration for half-maximal inhibition (IC50) at Fatty acid synthase [9] is 93 µM; at Fatty acid synthase [11], 46.7 µM; at Fatty acid synthase [12], 124 µM. Further, the Ki on Fatty acid synthase [11] is 5.3 µM. In addition, the inhibition entry in the assay on PANC-1 [13] is “Active”.

The record behind these values is ChEMBL document CHEMBL3407413, “Repositioning proton pump inhibitors as anticancer drugs by targeting the thioesterase domain of human fatty acid synthase” (J Med Chem, 2015).
